# Ecoli rRNA inh: selective bacterial rRNA inhibition in E. coli; hit rate 1.6% among 350,000; E. coli WT GFP vs humanized-ribosome RFP mutants, fluorescence, 24 h; active compounds read low; DMSO median 0, no signal -100; GFP signal change (wild-type ribosome), % (concentration not given with the values); AID 720706;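 active = significant combined selectivity score with lowered wild-type GFP, culture density cut under 30%, mutant RFP and density less affected; inactive = any of these conditions unmet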
# S100A4 inh HTS: blocks human S100A4 binding to myosin IIA peptide; P26447; AID 652163; hit rate 0.14% among 360,000; S100A4/TAMRA-MyoIIA peptide fluorescence polarization; inhibition, % at 10.7 µM;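 active = mean inhibition of at least 70% across replicates, with every replicate also reaching that level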
# Target sequence (P26447 whole entry, looked up): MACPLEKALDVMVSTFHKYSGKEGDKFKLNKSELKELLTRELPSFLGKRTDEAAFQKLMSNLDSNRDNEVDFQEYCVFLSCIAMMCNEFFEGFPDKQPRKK
#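 Material: S100A4 monomer protein | Medium: HEPES pH 7.2 with CaCl2, KCl, NaCl, DTT, Triton | Reagent: Labelled myosin peptide probe, 5 nM | Doses: One dose per compound | Times: 5 min incubation before reading | Benchmarks: Neutral control DMSO, positive control TFP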
# E-sel inducer: induces E-selectin expression in human endothelial cells; P16581; HUVEC E-selectin immunofluorescence imaging; normalized: neutral wells 0, TNF-alpha wells 100; activation, % at 7.58 µM; hit rate 0.37% among 260,000; AID 686992;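 active = mean E-selectin-positive cell signal at least 10% of the positive control, reached in at least 60% of replicates, without over 20% cell loss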
#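 System: HUVEC / Compound: single concentration / Signal: immunofluorescence imaging / Read-out: percent E-selectin-positive cells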
# MLL AF4-AF9 inh: blocks AF4 peptide binding to human AF9 | AlphaScreen, biotin-AF4 peptide binding to FLAG-AF9 | inhibition, % at 10 µM | AID 651704 | P42568 | hit rate 0.47% among 350,000;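 active = every replicate reaching a set inhibition limit, whatever the replicate mean, cut at about 25% in these data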;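 note: 0% = plate neutral control median and 100% = total signal loss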
# Target sequence (P42568 whole entry, looked up): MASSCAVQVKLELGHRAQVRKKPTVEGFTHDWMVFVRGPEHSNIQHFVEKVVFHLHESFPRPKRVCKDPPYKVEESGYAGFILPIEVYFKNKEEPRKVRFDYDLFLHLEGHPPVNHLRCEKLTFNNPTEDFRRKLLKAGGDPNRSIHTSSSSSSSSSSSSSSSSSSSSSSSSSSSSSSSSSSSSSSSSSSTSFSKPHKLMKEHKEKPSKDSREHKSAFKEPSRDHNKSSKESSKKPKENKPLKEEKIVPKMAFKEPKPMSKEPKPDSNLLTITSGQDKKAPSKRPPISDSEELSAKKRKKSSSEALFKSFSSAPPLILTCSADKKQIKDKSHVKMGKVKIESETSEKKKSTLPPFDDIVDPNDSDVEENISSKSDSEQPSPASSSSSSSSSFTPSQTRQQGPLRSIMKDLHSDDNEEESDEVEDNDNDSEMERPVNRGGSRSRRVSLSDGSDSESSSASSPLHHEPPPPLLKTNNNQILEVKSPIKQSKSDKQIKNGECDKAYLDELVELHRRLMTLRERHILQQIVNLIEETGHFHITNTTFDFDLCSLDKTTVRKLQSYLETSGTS
# SIRT5 inh: blocks human SIRT5 desuccinylation of peptide | Q9NXA8 | Purified SirT5, succinyl-peptide AMC, trypsin-coupled fluorescence | inhibition, % at 15 µM | hit rate 1.1% among 330,000; in the data active = inhibition above about 15%
# ERAP1 inh: inhibitors of human ERAP1 aminopeptidase; AID 652197; hit rate 0.15% among 340,000; recombinant ERAP1, Leu-AMC fluorescence, 60 min; inhibition, % at 10.7 µM; Q9NZ08;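 active = mean replicate inhibition of at least 30%, or all replicates individually reaching that 30% level; inactive = mean below 30% and not every replicate reaching it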;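 note: 0% = neutral control wells and 100% = L-leucinethiol positive control wells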
# * marks the source's active call; other numbers are inactive results; nt = no result shown; + = active, no number; ! = a repeat was not active. Only some compounds are listed: those with a hit (about 3.4% of all), similar ones and a draw of the others.
SMILES,Ecoli rRNA inh,S100A4 inh HTS,E-sel inducer,MLL AF4-AF9 inh,SIRT5 inh,ERAP1 inh
O=C(C[C@H]1C[C@@H]2c3cc(NC(=O)NC4CCCCC4)ccc3O[C@@H]2[C@H](CO)O1)NC1CCCC1,2.2,nt,nt,nt,nt,nt
CCOC(=O)c1c(-c2ccc(OC)cc2)csc1/N=C/C1C(=O)CCCC1=O,-15.2,-4.7,278.1*,0.1,-2.1,-0.9
Nc1ccc(N=Nc2ccccc2)c(N)n1,-24.2*,-9.5,0.4,33.8*,4.7,6.0
CN(C(=O)c1cc2c(=O)n3ccccc3nc2n1C)C1CCCCC1,-5.2,-2.0,0.0,-5.7,-43.1,60.8*
CC(C)NC(=O)N1Cc2cc(C(=O)NC3CCCCC3)nc(-c3cccc(-c4cccnc4)c3)c2[C@@H]1CCO,-40.3*!,-6.1,0.2,12.1,-0.7,-1.0
C[C@@H]1CN([C@@H](C)CO)C(=O)c2c(c3ccccc3n2C)-c2ccccc2CO[C@@H]1CN(C)Cc1ccccc1,-6.7,nt,nt,nt,nt,nt
CC(C)NC(=O)N(C)C[C@@H]1Oc2c(NC(=O)c3ccc(-c4nccs4)cc3)cccc2C(=O)N([C@H](C)CO)C[C@H]1C,-2.4,-5.1,90.7*,-11.7,2.5,-0.4
CCCCCCn1cc(CN2CC(N3CCCC3)CS2(=O)=O)nn1 (centres undefined),4.0,-0.4,0.2,0.2,-2.6,-1.0
COc1ccc2c3c([nH]c2c1)[C@@H](CO)N(C(=O)C1CCC1)CC31CN(C(=O)c2ccccn2)C1,-6.2,0.5,0.1,-1.4,0.6,-0.9
COc1cc(/C=N/Nc2cccc3cccnc23)cc(OC)c1O,-25.8*,-1.5,-0.2,1.5,-0.3,1.2
O=C(N/N=C/c1cccc2ccccc12)c1cccs1,-15.4,-1.2,0.3,-2.9,17.9*,-0.4
C[C@H]1CN([C@@H](C)CO)C(=O)c2cc(C#CCN(C)C)cnc2O[C@H]1CN(C)C(=O)NC1CCCCC1,8.4,-17.7,0.4,-0.5,-1.0,-1.6
COc1ccccc1NC(=O)N1CCCCN2[C@@H](CO)[C@H](c3ccc(C#CC4CCCC4)cc3)[C@@H]2C1,-39.6,-6.4,-0.8,12.9,16.9*,1.1
CCNC(=O)/C(C#N)=C/c1c(N2CCOCC2)nc2ccccn2c1=O,15.2,-3.6,nt,-1.5,nt,-0.7
Cn1nc(C(F)(F)F)c2cc(C(=O)Nc3ccc(F)c(Cl)c3)sc21,-30.1*,-3.7,-0.4,-4.0,-0.4,7.4
N#C/C(=N\Nc1ccc(Br)cc1)C(=N)N1CCOCC1,-26.4*,-3.3,nt,8.6,3.5,10.8
COc1ccc2c3c(n(C)c2c1)[C@@H](CO)N(Cc1cccnc1)CC31CCN(Cc2cccnc2)CC1,0.7,nt,nt,nt,nt,nt
CN1C(=O)c2cc(NC(=O)C3CC3)ccc2OC[C@H]2O[C@@H](CC(=O)Nc3cccc(Cl)c3)CC[C@@H]21,-1.8,-76.2,0.1,-1.7,6.3,3.8
OC[C@H]1Nc2ccc(C#Cc3ccccc3)cc2[C@@H]2[C@H]1CCN2Cc1nccs1,-4.2,nt,0.5,nt,nt,nt
O=C(OC(C(=O)NCc1ccccc1)c1ccco1)c1ccccc1 (centres undefined),nt,-19.6,nt,-2.7,-1.2,-1.5
COc1cc2c3nnc(-c4ccc(F)cc4)c-3cn(Cc3ccc(C)cc3)c2cc1OC,9.7,+,0.5,2.5,2.2,3.3
Cc1ccc(S(=O)(=O)Nc2ccc3c(c2)C(=O)N([C@@H](C)CO)C[C@@H](C)[C@H](CN(C)C(=O)Nc2ccc(F)cc2)O3)cc1,-0.6,12.4,-0.2,-1.3,-0.3,0.4
S=P(N1CC1)(N1CC1)N1CC1,14.6,11.4,-0.3,-1.8,-1.7,52.8*
CCN(CC)CCCCN1c2ccccc2Sc2ccccc21,-18.2,0.3,0.3,25.4*,-6.0,3.8
N=C1/C(=C\c2ccc(Br)o2)C(=O)N=C2SC(CC(=O)N3CCCCC3)=NN12,5.8,-3.3,nt,-14.7,20.6*,-1.3
SMILES,Ecoli rRNA inh,S100A4 inh HTS,E-sel inducer,MLL AF4-AF9 inh,SIRT5 inh,ERAP1 inh
C[C@H](CO)N1C[C@H](C)[C@@H](CN(C)C)OCCCC[C@H](C)Oc2ccc(NS(=O)(=O)c3cccs3)cc2C1=O,0.4,-3.4,-0.1,-1.6,-2.0,0.7
CC(OC(=O)c1ccc(Cl)c(S(=O)(=O)Nc2ccc(F)cc2)c1)C(=O)NC(N)=O (centres undefined),-25.7*,-1.0,1.0,40.5*,-3.7,-4.8
O=C1CC(=Nc2ccc([N+](=O)[O-])cc2)NN1c1c(Cl)cc(Cl)cc1Cl,-15.5,-9.7,0.0,8.1,17.1*,0.2
CC1CCN(c2nc(/C=C/c3ccccc3)nc3ccccc23)CC1,-19.2,-4.2,0.8,32.2*,-2.4,-0.2
COc1ccc2c3c(n(C)c2c1)[C@H](CO)N(C(=O)CN(C)C)CC31CN(C(=O)CN(C)C)C1,0.4,nt,nt,nt,nt,nt
N#C[C@@H]1[C@@H](c2ccccc2-c2ccccc2)[C@@H](CO)N1C(=O)NC1CCCC1,4.8,-3.4,0.0,-2.4,1.9,16.2
O=C1CC(c2ccco2)CC(O)=C1C=Nc1cc(Cl)ccc1Cl (centres undefined),nt,nt,3.2,nt,nt,nt
CCO[C@H]1OC(C(=O)N2CCN(Cc3ccccc3)CC2)=C[C@@H](c2ccccc2)[C@@H]1CCCO,-32.0*,-1.5,0.7,3.4,-1.9,1.5
Cc1noc(C)c1NC(=O)Nc1ccc2c(c1)C(=O)N([C@H](C)CO)C[C@@H](C)[C@@H](CN(C)C(=O)NC1CCCCC1)O2,-0.1,-5.0,-0.3,0.1,0.2,0.7
COc1ccc([N+](=O)[O-])cc1NC(=O)C(C)Sc1ccc(C)cc1 (centres undefined),-13.3,4.4,-1.3,-3.1,1.2,0.8
CC(C)NC(=O)N(C)C[C@@H]1Oc2ccc(NC(=O)Cn3cnnn3)cc2C(=O)N([C@H](C)CO)C[C@H]1C,5.1,nt,58.6*,nt,nt,nt
C[C@@H]1CN([C@@H](C)CO)C(=O)c2cc(N(C)C)ccc2O[C@H]1CN(C)C(=O)Nc1ccccc1,4.6,nt,nt,0.1,nt,nt
O=C(Nc1ccc(F)cc1)Nc1ccc2c(c1)[C@H]1C[C@H](CC(=O)N3CCCCC3)O[C@@H](CO)[C@H]1O2,-2.4,nt,-0.1,nt,nt,nt
CC(C)C#Cc1cnc2c(c1)C(=O)N([C@H](C)CO)C[C@H](C)[C@H](CN(C)C(=O)c1cnccn1)O2,4.4,-0.1,2.0,-12.0,-6.1,-3.5
